From ChEMBL document CHEMBL3393009 (J Med Chem, 2015)
Active and inactive are the calls of the source. No cut-off for these calls is given here.

What was measured:
[1] = Volume of distribution at steady state in non-human primate at 5 mg/kg, po; assay type: ADME, organism-based; parameters: dose 5 mg/kg, route oral; settings: monkey, in vivo
Rattus norvegicus [2] = assay: fCmax in Wistar Han rat at 60 mg/kg, po bid for 14 days; assay type: ADME, organism-based; parameters: dose 60 mg/kg, route oral; settings: in vivo, 336 h
[3] = Half life in rat at 5 mg/kg, po; assay type: ADME, organism-based; parameters: dose 5 mg/kg, route oral; settings: in vivo
Mus musculus [4] = assay: Potency index, ratio of IC50 for LRRK2 […] mutant […] phosphorylation in BAC-transgenic mouse at 3 to 100 mg/kg, sc to IC50 for wild type LRRK2 […] phosphorylation in BAC-transgenic C57BL/6J mouse brain at 3 to 100 mg/kg, sc; assay type: functional
Summary of the method: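 Four-month-old C57BL/6J mice and seven-month-old LRRK2 BAC-transgenic G2019S mice received single subcutaneous doses. Vehicle was 10% NMP in 20% SBECD. Brain was collected 90 min after dosing and snap frozen. LRRK2 pS935 phosphorylation was measured in brain lysate. An unbound-drug IC50 was estimated from the dose–response in each strain.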

Rattus norvegicus [5] = assay: Toxicity in Wistar Han rat assessed as changes in RBC parameters at 6 to 60 mg/kg, po bid for 14 days; assay type: organism-based; parameters: dose 6-60 mg/kg, route oral; settings: in vivo, 336 h
Summary of the method: (§1)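 Wistar Han rats (200–300 g, 8–11 weeks) dosed by oral gavage twice daily for 14 days. Vehicle: 10% propylene glycol/20% PEG400/70% methylcellulose solution. RBC parameters, electrolytes, food consumption, body weight, clinical chemistry and urinary biomarkers recorded.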

[6] = Drug coverage index, ratio fCmax in Wistar Han rat at 20 mg/kg, po bid for 14 days to IC50 for LRRK2 […] phosphorylation in Wistar Han rat brain at 6 to 60 mg/kg, po bid for 14 days; assay type: ADME, organism-based; settings: in vivo, 336 h
Summary of the method: (§2)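 Wistar Han rats (200–300 g, 8–11 weeks old) were dosed by oral gavage twice daily for 14 days. Vehicle was 10% propylene glycol/20% PEG400/70% 9.5% methocellulose.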

[7] = Drug coverage index, ratio fCmax in Wistar Han rat at 60 mg/kg, po bid for 14 days to IC50 for LRRK2 S395 phosphorylation in Wistar Han rat brain at 6 to 60 mg/kg, po bid for 14 days; assay type: ADME, organism-based; settings: in vivo, 336 h; summary of the method: as §2
Rattus norvegicus [8] = assay: Toxicity in Wistar Han rat assessed as changes in electrolytes levels at 6 to 60 mg/kg, po bid for 14 days; assay type: organism-based; parameters: dose 6-60 mg/kg, route oral; settings: in vivo, 336 h; summary of the method: as §1
[9] = Cmax in rat at 5 mg/kg, po; assay type: ADME, organism-based; parameters: dose 5 mg/kg, route oral; settings: in vivo
[10] = Half life in dog at 5 mg/kg, po; assay type: ADME, organism-based, Canis lupus familiaris; parameters: dose 5 mg/kg, route oral; settings: in vivo
Rattus norvegicus [11] = assay: Toxicity in Wistar Han rat assessed as changes in urinary biomarkers at 6 to 60 mg/kg, po bid for 14 days; assay type: organism-based, Urine; parameters: dose 6-60 mg/kg, route oral; settings: in vivo, 336 h; summary of the method: as §1
Rattus norvegicus [12] = assay: Toxicity in Wistar Han rat assessed as changes in food consumption at 6 to 60 mg/kg, po bid for 14 days; assay type: organism-based; parameters: dose 6-60 mg/kg, route oral; settings: in vivo, 336 h; summary of the method: as §1
[13] = Drug coverage index, ratio of average concentration ( 0 to 24 hrs) in Wistar Han rat at 6 to 60 mg/kg, po bid for 14 days to IC50 for LRRK2 […] phosphorylation in Wistar Han rat brain at 6 to 60 mg/kg, po bid for 14 days; assay type: ADME, organism-based; settings: in vivo; summary of the method: as §2
Rattus norvegicus [14] = assay: Toxicity in Wistar Han rat assessed as changes in body weight at 6 to 60 mg/kg, po bid for 14 days; assay type: organism-based; parameters: dose 6-60 mg/kg, route oral; settings: in vivo, 336 h; summary of the method: as §1
[15] = Clearance in human liver microsomes; assay type: ADME; settings: read-out: CLH
Summary of the method: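 Human liver microsomal clearance.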

[16] = Apparent permeability from apical to basolateral side by cell based assay; assay type: physicochemical; settings: not told
Rattus norvegicus [17] = assay: fAUC in Wistar Han rat at 60 mg/kg, po bid for 14 days; assay type: ADME, organism-based; parameters: dose 60 mg/kg, route oral; settings: in vivo, 336 h
Summary of the method: (§3)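 Wistar Han rats dosed orally twice daily in 10% propylene glycol/20% PEG400/methylcellulose vehicle. Unbound plasma exposure measured on days 1 and 11.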

[18] = Cytotoxicity against human THLE cells by in-vitro ATP depletion assay; assay type: cell-based
Mus musculus [19] = assay: Effect on total LRRK2 protein level in BAC-transgenic C57BL/6J mouse brain at 3 to 100 mg/kg, sc measured after 90 mins post dose; assay type: ADME, organism-based; parameters: dose 3-100 mg/kg, route subcutaneous; settings: in vivo, 1.5 h
Mus musculus [20] = assay: Inhibition of wild type LRRK2 […] phosphorylation in BAC-transgenic C57BL/6J mouse brain at 3 to 100 mg/kg, sc measured after 90 mins post dose; assay type: functional; settings: dose mg/kg 3-100; route subcutaneous
Summary of the method: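 Mice given compound subcutaneously in 10% NMP/20% SBECD vehicle: four-month-old C57BL/6J (wild type) or seven-month-old LRRK2 BAC-Tg G2019S. Tissues collected 90 min after dose. pS935, and pS1292 (custom antibody) in transgenic brain, read by Western blot of brain/kidney lysates against vehicle controls. Mean ± SEM.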

[21] = molecular target: Tyrosine-protein kinase JAK2 (Homo sapiens, UniProt O60674); assay: Inhibition of JAK2 (JH1 domain-catalytic) (unknown origin) at 1 uM
Tyrosine-protein kinase JAK2, sequence (O60674 whole entry, the tested form may be a part): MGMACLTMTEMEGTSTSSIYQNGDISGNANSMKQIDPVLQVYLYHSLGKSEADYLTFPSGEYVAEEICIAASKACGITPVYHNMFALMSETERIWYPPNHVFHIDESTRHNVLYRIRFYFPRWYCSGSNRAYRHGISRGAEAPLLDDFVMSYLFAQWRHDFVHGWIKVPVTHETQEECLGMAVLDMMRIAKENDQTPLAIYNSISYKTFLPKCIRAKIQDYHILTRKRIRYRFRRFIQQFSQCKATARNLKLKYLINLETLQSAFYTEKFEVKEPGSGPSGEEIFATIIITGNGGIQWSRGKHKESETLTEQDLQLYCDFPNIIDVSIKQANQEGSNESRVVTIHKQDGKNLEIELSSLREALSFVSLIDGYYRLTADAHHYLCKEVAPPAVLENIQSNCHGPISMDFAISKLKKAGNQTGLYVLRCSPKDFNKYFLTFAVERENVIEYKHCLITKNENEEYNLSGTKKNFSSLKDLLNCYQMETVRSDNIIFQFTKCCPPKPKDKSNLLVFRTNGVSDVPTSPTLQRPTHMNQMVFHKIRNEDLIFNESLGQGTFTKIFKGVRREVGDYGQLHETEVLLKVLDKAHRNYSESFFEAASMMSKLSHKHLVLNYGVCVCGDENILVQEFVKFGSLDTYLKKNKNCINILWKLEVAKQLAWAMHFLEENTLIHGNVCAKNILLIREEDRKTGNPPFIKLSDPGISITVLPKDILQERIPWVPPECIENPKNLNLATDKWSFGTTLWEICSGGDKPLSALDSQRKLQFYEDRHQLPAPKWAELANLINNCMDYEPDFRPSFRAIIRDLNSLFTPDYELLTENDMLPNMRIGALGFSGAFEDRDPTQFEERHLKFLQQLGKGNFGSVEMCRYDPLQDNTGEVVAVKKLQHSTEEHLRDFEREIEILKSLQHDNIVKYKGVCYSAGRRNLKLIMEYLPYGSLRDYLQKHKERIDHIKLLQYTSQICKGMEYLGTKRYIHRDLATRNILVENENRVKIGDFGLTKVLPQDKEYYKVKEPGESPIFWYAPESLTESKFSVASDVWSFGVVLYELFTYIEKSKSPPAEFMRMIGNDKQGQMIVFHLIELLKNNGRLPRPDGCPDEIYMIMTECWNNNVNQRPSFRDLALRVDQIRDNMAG

Rattus norvegicus [22] = assay: fAUC in Wistar Han rat at 20 mg/kg, po bid for 14 days; assay type: ADME, organism-based; parameters: dose 20 mg/kg, route oral; settings: in vivo, 336 h; summary of the method: as §3
[23] = AUC in non-human primate at 5 mg/kg, po; assay type: ADME, organism-based; parameters: dose 5 mg/kg, route oral; settings: monkey, plasma
Rattus norvegicus [24] = assay: Toxicity in Wistar Han rat assessed as changes in lung parameters at 6 to 60 mg/kg, po bid for 14 days by H and E staining method; assay type: organism-based; parameters: dose 6-60 mg/kg, route oral; settings: in vivo, 336 h
[25] = AUC in dog at 5 mg/kg, po; assay type: ADME, organism-based, Canis lupus familiaris; parameters: dose 5 mg/kg, route oral; settings: plasma
[26] = Oral bioavailability in dog at 5 mg/kg; assay type: ADME, organism-based, Canis lupus familiaris; settings: in vivo
[27] = Cmax in dog at 5 mg/kg, po; assay type: ADME, organism-based, Canis lupus familiaris; parameters: dose 5 mg/kg, route oral; settings: in vivo
[28] = Oral bioavailability in rat at 5 mg/kg; assay type: ADME, organism-based; settings: in vivo
[29] = Tmax in non-human primate at 5 mg/kg, po; assay type: ADME, organism-based; parameters: dose 5 mg/kg, route oral; settings: monkey, in vivo
[30] = Toxicity in Wistar Han rat at 6 to 60 mg/kg, po bid for 14 days; assay type: organism-based; parameters: dose 6-60 mg/kg, route oral; settings: in vivo
Summary of the method: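 Exploratory 14-day study in Wistar Han rats (200–300 g, 8–11 weeks old at start). Dosing was by oral gavage twice daily in 10% propylene glycol/20% PEG400/70% 9.5% methocellulose. Unbound plasma exposure was measured on days 1 and 11. Endpoints were RBC parameters, electrolytes, food consumption, body weight, clinical chemistry, urinary renal biomarkers and kidney appearance.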

[31] = Half life in non-human primate at 5 mg/kg, po; assay type: ADME, organism-based; parameters: dose 5 mg/kg, route oral; settings: monkey, in vivo
Canis familiaris = assay: Volume of distribution at steady state in dog at 5 mg/kg, po; assay type: ADME, organism-based, Canis lupus familiaris; parameters: dose 5 mg/kg, route oral; settings: in vivo

SMILES: N#Cc1cccc(-c2c[nH]c3ncnc(N4CCOCC4)c23)c1
- Vdss [1]: 1.06 L/kg
- fCmax (Rattus norvegicus [2]): 1050 nM
- half-life [3]: 373 min
- Ratio IC50 (Mus musculus [4]): 10
- Activity (Rattus norvegicus [5]): Non-toxic
- Ratio [6]: 25
- Ratio [7]: 70
- Activity (Rattus norvegicus [8]): Non-toxic
- Cmax [9]: 181 ng/mL
- half-life [10]: 46.8 min
- Activity (Rattus norvegicus [11]): Non-toxic
- Activity (Rattus norvegicus [12]): Non-toxic
- Ratio [13]: 31
- Activity (Rattus norvegicus [14]): Non-toxic
- CLint scaled [15]: 36 mL/min/kg
- Papp A→B [16]: 27 ×10⁻⁶ cm/s
- fAUC (Rattus norvegicus [17]): 11.17 µM·h
- IC50 [18]: > 223 µM
- Activity (Mus musculus [19]): Non-toxic
- fIC50 (Mus musculus [20]): 8 nM
- inhibition [21]: inactive
- fAUC (Rattus norvegicus [22]): 4.14 µM·h
- AUC [23]: 78 ng·h/mL
- Activity (Rattus norvegicus [24]): Non-toxic
- AUC [25]: 10 ng·h/mL
- bioavailability [26]: 0.6%
- Cmax [27]: 15 ng/mL
- bioavailability [28]: 41%
- Tmax [29]: 2 h
- MTD at 336 h [30]: > 60 mg/kg/day
- half-life [31]: 136 min
- Vdss (Canis familiaris): 0.92 L/kg
